Data taken from ChEMBL document CHEMBL1154781, “Synthesis and antimicrobial activity of some new N-acyl substituted phenothiazines” (2009).
Values after ≈ are worked out from the molar mass of the structure shown. Active and inactive are the calls of the source. The calls are words filed in the database; no cut-off is given here.

Tests used:
Escherichia coli [1] = assay: Antibacterial activity against Escherichia coli ATCC 25922 after 24 hrs by disc diffusion method; assay type: functional; details: ATCC 25922, 24 h
Procedure, shortened: (§1)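 Bacterial strains tested on discs at each concentration, placed in triplicate in nutrient agar seeded with fresh bacteria; incubated 37 °C for 24 h. Ciprofloxacin served as reference, with solvent and growth controls. Zones of inhibition and MICs were recorded.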

Bacillus subtilis [2] = assay: Antibacterial activity against Bacillus subtilis ATCC 11774 at 15 ug/ml after 24 hrs by disc diffusion method; assay type: functional; details: ATCC 11774, 24 h, read-out: IZ; procedure, shortened: as §1
Aspergillus fumigatus [3] = assay: Antifungal activity against Aspergillus fumigatus NCIM 902 at 10 ug/ml after 2 to 3 days by serial plate dilution method; assay type: functional; details: read-out: IZ
Procedure, shortened: (§2)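 For the fungal lawn, a loopful of each strain was suspended in 3 ml normal saline and spread on agar plates. Excess suspension was decanted and the plates were dried 1 h at 37 °C. Wells were punched and labeled. Plates, including a triplicate control, were held at 37 °C for 2–3 days. Zones of inhibition and MIC were recorded against fluconazole as standard.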

Aspergillus flavus [4] = assay: Antifungal activity against Aspergillus flavus NCIM 524 at 10 ug/ml after 2 to 3 days by serial plate dilution method; assay type: functional; details: read-out: IZ; procedure, shortened: as §2
Aspergillus niger [5] = assay: Antifungal activity against Aspergillus niger NCIM 617 after 2 to 3 days by serial plate dilution method; assay type: functional; procedure, shortened: as §2
Staphylococcus aureus [6] = assay: Antibacterial activity against Staphylococcus aureus ATCC 25923 at 10 ug/ml after 24 hrs by disc diffusion method; assay type: functional; details: ATCC 25923, 24 h, read-out: IZ; procedure, shortened: as §1
Candida albicans [7] = assay: Antifungal activity against Candida albicans NCIM 300 at 10 ug/ml after 2 to 3 days by serial plate dilution method; assay type: functional; details: read-out: IZ; procedure, shortened: as §2
Aspergillus fumigatus [8] = assay: Antifungal activity against Aspergillus fumigatus NCIM 902 after 2 to 3 days by serial plate dilution method; assay type: functional; procedure, shortened: as §2
Candida albicans [9] = assay: Antifungal activity against Candida albicans NCIM 300 after 2 to 3 days by serial plate dilution method; assay type: functional; procedure, shortened: as §2
Pseudomonas aeruginosa [10] = assay: Antibacterial activity against Pseudomonas aeruginosa ATCC 27853 at 10 ug/ml after 24 hrs by disc diffusion method; assay type: functional; details: ATCC 27853, 24 h, read-out: IZ; procedure, shortened: as §1
Bacillus subtilis [11] = assay: Antibacterial activity against Bacillus subtilis ATCC 11774 after 24 hrs by disc diffusion method; assay type: functional; details: ATCC 11774, 24 h; procedure, shortened: as §1
Aspergillus flavus [12] = assay: Antifungal activity against Aspergillus flavus NCIM 524 after 2 to 3 days by serial plate dilution method; assay type: functional; procedure, shortened: as §2
Aspergillus niger [13] = assay: Antifungal activity against Aspergillus niger NCIM 617 at 10 ug/ml after 2 to 3 days by serial plate dilution method; assay type: functional; details: read-out: IZ; procedure, shortened: as §2
Pseudomonas aeruginosa [14] = assay: Antibacterial activity against Pseudomonas aeruginosa ATCC 27853 after 24 hrs by disc diffusion method; assay type: functional; details: ATCC 27853, 24 h; procedure, shortened: as §1
Staphylococcus aureus [15] = assay: Antibacterial activity against Staphylococcus aureus ATCC 25923 at after 24 hrs by disc diffusion method; assay type: functional; details: ATCC 25923, 24 h; procedure, shortened: as §1
Escherichia coli [16] = assay: Antibacterial activity against Escherichia coli ATCC 25922 at 10 ug/ml after 24 hrs by disc diffusion method; assay type: functional; details: ATCC 25922, 24 h, read-out: IZ; procedure, shortened: as §1
Staphylococcus aureus [17] = assay: Antibacterial activity against Staphylococcus aureus ATCC 25923 at >50 ug/ml after 24 hrs by disc diffusion method; assay type: functional, organism-based; procedure, shortened: as §1
Pseudomonas aeruginosa [18] = assay: Antibacterial activity against Pseudomonas aeruginosa ATCC 27853 at >50 ug/ml after 24 hrs by disc diffusion method; assay type: functional, organism-based; procedure, shortened: as §1
Candida albicans [19] = assay: Antifungal activity against Candida albicans NCIM 300 at >50 ug/ml after 2 to 3 days by serial plate dilution method; assay type: functional, organism-based; procedure, shortened: as §2
Bacillus subtilis [20] = assay: Antibacterial activity against Bacillus subtilis ATCC 11774 at >50 ug/ml after 24 hrs by disc diffusion method; assay type: functional, organism-based; procedure, shortened: as §1
Escherichia coli [21] = assay: Antibacterial activity against Escherichia coli ATCC 25922 at >50 ug/ml after 24 hrs by disc diffusion method; assay type: functional, organism-based; procedure, shortened: as §1
Aspergillus niger [22] = assay: Antifungal activity against Aspergillus niger NCIM 617 at >50 ug/ml after 2 to 3 days by serial plate dilution method; assay type: functional, organism-based; procedure, shortened: as §2

SMILES	MIC (Escherichia coli [1]) [µg/mL]	zone of inhibition at 15 µg/mL (Bacillus subtilis [2]) [mm]	zone of inhibition at 10 µg/mL (Aspergillus fumigatus [3]) [mm]	zone of inhibition at 10 µg/mL (Aspergillus flavus [4]) [mm]	MIC (Aspergillus niger [5]) [µg/mL]	zone of inhibition at 10 µg/mL (Staphylococcus aureus [6]) [mm]	zone of inhibition at 10 µg/mL (Candida albicans [7]) [mm]	MIC (Aspergillus fumigatus [8]) [µg/mL]	MIC (Candida albicans [9]) [µg/mL]	zone of inhibition at 10 µg/mL (Pseudomonas aeruginosa [10]) [mm]	MIC (Bacillus subtilis [11]) [µg/mL]	MIC (Aspergillus flavus [12]) [µg/mL]	zone of inhibition at 10 µg/mL (Aspergillus niger [13]) [mm]	MIC (Pseudomonas aeruginosa [14]) [µg/mL]	MIC (Staphylococcus aureus [15]) [µg/mL]	zone of inhibition at 10 µg/mL (Escherichia coli [16]) [mm]	Activity (Pseudomonas aeruginosa [18])	also measured
O=C1CCC(=O)N1CC(=O)N1c2ccccc2Sc2ccc(C(F)(F)F)cc21	20 (≈ 49.2 µM)	14	19	23	20 (≈ 49.2 µM)	18	19	15 (≈ 36.9 µM)	20 (≈ 49.2 µM)	19	25 (≈ 61.5 µM)	10 (≈ 24.6 µM)	21	15 (≈ 36.9 µM)	15 (≈ 36.9 µM)	21		
O=C1CCC(=O)N1CC(=O)N1c2ccccc2Sc2ccccc21	10 (≈ 29.6 µM)	18	19	24	20 (≈ 59.1 µM)		17	20 (≈ 59.1 µM)	15 (≈ 44.3 µM)		15 (≈ 44.3 µM)	15 (≈ 44.3 µM)	19			24	inactive	Activity (Staphylococcus aureus [17]): inactive
CC(=O)c1ccc2c(c1)N(C(=O)CN1C(=O)CCC1=O)c1ccccc1S2	10 (≈ 26.3 µM)		13	20	20 (≈ 52.6 µM)			15 (≈ 39.4 µM)				25 (≈ 65.7 µM)	26			24	inactive	Activity (Staphylococcus aureus [17]): inactive; Activity (Candida albicans [19]): inactive; Activity (Bacillus subtilis [20]): inactive
O=C1c2ccccc2C(=O)N1CC(=O)N1c2ccccc2Sc2ccccc21	10 (≈ 25.9 µM)	17	20	22	10 (≈ 25.9 µM)	20	17	15 (≈ 38.8 µM)	10 (≈ 25.9 µM)		15 (≈ 38.8 µM)	10 (≈ 25.9 µM)	23		10 (≈ 25.9 µM)	22	inactive	
O=C1C=CC(=O)N1CC(=O)N1c2ccccc2Sc2ccccc21	10 (≈ 29.7 µM)	16	15	18	20 (≈ 59.5 µM)	15	17	20 (≈ 59.5 µM)	20 (≈ 59.5 µM)	17	15 (≈ 44.6 µM)	20 (≈ 59.5 µM)	17	15 (≈ 44.6 µM)	15 (≈ 44.6 µM)	20		
CC(=O)c1ccc2c(c1)N(C(=O)CN1C(=O)c3ccccc3C1=O)c1ccccc1S2	10 (≈ 23.3 µM)	16	19	22	10 (≈ 23.3 µM)	19	14	15 (≈ 35 µM)	10 (≈ 23.3 µM)		15 (≈ 35 µM)	10 (≈ 23.3 µM)	25		10 (≈ 23.3 µM)	21	inactive	
O=C1c2ccccc2C(=O)N1CC(=O)N1c2ccccc2Sc2ccc(C(F)(F)F)cc21		14	18	22	10 (≈ 22 µM)		21	10 (≈ 22 µM)	10 (≈ 22 µM)		25 (≈ 55 µM)	10 (≈ 22 µM)	21				inactive	Activity (Staphylococcus aureus [17]): inactive; Activity (Escherichia coli [21]): inactive
OC(Cn1cncn1)(Cn1cncn1)c1ccc(F)cc1F [FLUCONAZOLE]			20	24	10 (≈ 32.7 µM)		21	10 (≈ 32.7 µM)	10 (≈ 32.7 µM)			10 (≈ 32.7 µM)	23					
O=C(O)c1cn(C2CC2)c2cc(N3CCNCC3)c(F)cc2c1=O [CIPROFLOXACIN]		22				21				23	10 (≈ 30.2 µM)			10 (≈ 30.2 µM)	10 (≈ 30.2 µM)			
O=C1c2ccccc2C(=O)N1CC(=O)N1c2ccccc2Sc2ccc(Cl)cc21	10 (≈ 23.8 µM)	13	19	21	10 (≈ 23.8 µM)	19	18	10 (≈ 23.8 µM)	10 (≈ 23.8 µM)	18	30 (≈ 71.3 µM)	10 (≈ 23.8 µM)	24	10 (≈ 23.8 µM)	10 (≈ 23.8 µM)	23		
O=C1C=CC(=O)N1CC(=O)N1c2ccccc2Sc2ccc(Cl)cc21	10 (≈ 27 µM)		16	15	20 (≈ 53.9 µM)	18	17	20 (≈ 53.9 µM)	20 (≈ 53.9 µM)	17		20 (≈ 53.9 µM)	18	15 (≈ 40.5 µM)	15 (≈ 40.5 µM)	20		Activity (Bacillus subtilis [20]): inactive
O=C1CCC(=O)N1CC(=O)N1c2ccccc2Sc2ccc(Cl)cc21	15 (≈ 40.2 µM)	14	18	12	20 (≈ 53.6 µM)	12	13	20 (≈ 53.6 µM)	25 (≈ 67.1 µM)	16	30 (≈ 80.5 µM)	25 (≈ 67.1 µM)	23	15 (≈ 40.2 µM)	30 (≈ 80.5 µM)	16		
O=C1C=CC(=O)N1CC(=O)N1c2ccccc2Sc2ccc(C(F)(F)F)cc21	10 (≈ 24.7 µM)	17	10	19	20 (≈ 49.5 µM)		19	30 (≈ 74.2 µM)	20 (≈ 49.5 µM)	19	15 (≈ 37.1 µM)	20 (≈ 49.5 µM)	19	15 (≈ 37.1 µM)		19		Activity (Staphylococcus aureus [17]): inactive
CC(=O)c1ccc2c(c1)N(C(=O)CN1C(=O)C=CC1=O)c1ccccc1S2	20 (≈ 52.9 µM)	16	16	18		16		30 (≈ 79.3 µM)		17	15 (≈ 39.6 µM)	25 (≈ 66.1 µM)		15 (≈ 39.6 µM)	15 (≈ 39.6 µM)	18		Activity (Candida albicans [19]): inactive; Activity (Aspergillus niger [22]): inactive
